Results published in ChEMBL document CHEMBL5260843 (J Med Chem, 2019).
Calls of active or inactive are those of the source. The rule behind the calls is not given here.

Legend:
MGC-803 [1] = test: Induction of ROS generation in human MGC-803 cells at 3 uM incubated for 24 hrs by DCFH-DA staining based flow cytometry analysis (reference value: 2.2%); format: functional
MGC-803 [2] = test: Induction of ROS generation in human MGC-803 cells at 1 uM incubated for 24 hrs by DCFH-DA staining based flow cytometry analysis (reference value: 2.2%); format: functional
Cullin-4B (Homo sapiens) = Cullin-4B (Homo sapiens) (UniProt Q13620); test: Inhibition of cullin4B neddylation in human KYSE-70 cells at 0.3 to 10 uM incubated for 24 hrs by Western blot analysis; format: cell-based; conditions: KYSE-70 cell line, dose 0.3-10 µM
Cullin-4B (Homo sapiens), sequence (Q13620 whole entry): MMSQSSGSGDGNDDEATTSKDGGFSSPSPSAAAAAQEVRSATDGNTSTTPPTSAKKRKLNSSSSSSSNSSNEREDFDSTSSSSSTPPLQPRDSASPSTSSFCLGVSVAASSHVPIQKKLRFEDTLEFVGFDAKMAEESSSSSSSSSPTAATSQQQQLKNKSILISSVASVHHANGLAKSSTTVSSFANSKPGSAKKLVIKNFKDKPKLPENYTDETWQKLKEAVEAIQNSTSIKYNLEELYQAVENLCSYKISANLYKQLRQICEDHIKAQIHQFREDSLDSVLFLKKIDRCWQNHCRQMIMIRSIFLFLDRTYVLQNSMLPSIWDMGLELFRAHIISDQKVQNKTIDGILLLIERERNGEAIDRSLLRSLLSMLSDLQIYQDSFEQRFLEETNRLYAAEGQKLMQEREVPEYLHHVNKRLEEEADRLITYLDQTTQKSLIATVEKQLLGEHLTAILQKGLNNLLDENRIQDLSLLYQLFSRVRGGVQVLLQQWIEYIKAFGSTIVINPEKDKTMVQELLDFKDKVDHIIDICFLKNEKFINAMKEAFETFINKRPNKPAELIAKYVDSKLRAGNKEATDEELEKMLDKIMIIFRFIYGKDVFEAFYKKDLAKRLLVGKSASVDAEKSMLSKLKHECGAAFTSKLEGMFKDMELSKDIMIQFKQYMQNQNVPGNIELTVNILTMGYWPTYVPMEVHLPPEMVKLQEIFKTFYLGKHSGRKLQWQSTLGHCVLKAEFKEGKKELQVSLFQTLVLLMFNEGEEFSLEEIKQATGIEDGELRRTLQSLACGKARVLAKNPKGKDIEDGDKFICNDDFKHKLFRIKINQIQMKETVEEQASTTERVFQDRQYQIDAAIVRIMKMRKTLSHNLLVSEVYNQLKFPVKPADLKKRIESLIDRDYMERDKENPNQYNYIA
Procedure, shortened: (§1)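 Cells in 6-well plates were exposed to compound for 24 h. MGC-803 were grown in DMEM and KYSE70 in RPMI 1640, both with 10% FBS at 37 °C and 5% CO2. Lysates were made in RIPA with protease inhibitors and quantified by BCA. 30 μg protein was run on 8% SDS-PAGE and blotted to nitrocellulose. Primary antibodies were applied overnight at 4 °C, then HRP secondaries, with ECL and film detection. GAPDH was the loading control. Run three times.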

KYSE-70 cell line = test: Inhibition of cullin3 neddylation in human KYSE-70 cells incubated for 24 hrs by Western blot analysis; format: cell-based; conditions: dose 0.3-10 µM; procedure, shortened: as §1
Cullin-5 (Homo sapiens) = target: T1, Cullin-5 (Homo sapiens) (UniProt Q93034); test: Inhibition of cullin5 neddylation in UBC/DCN1 overactivated human MGC-803 cells at 0.3 to 10 uM incubated for 24 hrs by Western blot analysis; format: cell-based; conditions: dose 0.3-10 µM; procedure, shortened: as §1
T1 sequence (whole entry): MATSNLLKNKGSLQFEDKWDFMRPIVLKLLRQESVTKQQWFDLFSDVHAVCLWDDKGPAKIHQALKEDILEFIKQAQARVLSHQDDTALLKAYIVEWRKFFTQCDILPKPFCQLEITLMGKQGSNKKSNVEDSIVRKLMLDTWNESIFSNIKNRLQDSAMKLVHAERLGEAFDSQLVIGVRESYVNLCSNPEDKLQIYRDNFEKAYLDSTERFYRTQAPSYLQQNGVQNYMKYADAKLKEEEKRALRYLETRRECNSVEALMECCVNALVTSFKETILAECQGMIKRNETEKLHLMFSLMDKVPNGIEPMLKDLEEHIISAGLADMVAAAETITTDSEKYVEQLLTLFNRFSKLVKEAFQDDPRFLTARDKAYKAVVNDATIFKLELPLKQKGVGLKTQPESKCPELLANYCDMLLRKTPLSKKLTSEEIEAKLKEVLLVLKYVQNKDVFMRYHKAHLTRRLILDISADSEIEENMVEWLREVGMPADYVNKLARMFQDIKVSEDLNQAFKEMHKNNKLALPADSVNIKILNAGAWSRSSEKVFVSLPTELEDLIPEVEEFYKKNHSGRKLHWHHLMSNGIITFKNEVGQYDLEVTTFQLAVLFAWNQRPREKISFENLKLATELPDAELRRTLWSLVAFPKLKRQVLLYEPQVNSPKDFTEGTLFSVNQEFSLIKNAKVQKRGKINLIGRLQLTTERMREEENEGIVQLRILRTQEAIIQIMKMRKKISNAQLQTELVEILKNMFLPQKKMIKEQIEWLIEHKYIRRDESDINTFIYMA

MGC-803 [3] = test: Inhibition of cullin3 neddylation in UBC/DCN1 overactivated human MGC-803 cells at 3 uM incubated for 24 hrs by Western blot analysis; format: cell-based; procedure, shortened: as §1
[4] = target: CDK6/cyclin D3 (Homo sapiens) (UniProt P30281+Q00534); test: Inhibition of full length human CDK6/N-terminal GST fused human cyclinD3 expressed in baculovirus expression system using 5-FAMIPTSPITTTYFFFKKK-COOH as substrate at 10 uM incubated for 60 mins in presence of ATP relative to control
Procedure, shortened: (§2)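 CDK/cyclin complexes were assayed with 3 μM 5-FAM peptide substrate. ATP was 20 μM for CDK1, 30 μM for CDK2, 280 μM for CDK4, 800 μM for CDK6 and 10 μM for CDK9. Buffer was 50 mM HEPES pH 7.5, 0.0015% Brij-35, 10 mM MgCl2 and 2 mM DTT. Reactions ran 60 min at 28 °C and were stopped with EDTA. Caliper conversion values were converted to % inhibition.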

[5] = target: CDK4/Cyclin D3 (Homo sapiens) (UniProt P11802+P30281); test: Inhibition of full length human CDK4/N-terminal GST fused human cyclinD3 expressed in baculovirus expression system using 5-FAMIPTSPITTTYFFFKKK-COOH as substrate at 10 uM incubated for 60 mins in presence of ATP relative to control; procedure, shortened: as §2
[6] = target: Cyclin-dependent kinase 1/cyclin B (Homo sapiens) (UniProt P06493+P14635+Q8WWL7+O95067); test: Inhibition of C-terminal His6 tagged human full length CDK1/N-terminal GST-tagged human full length Cyclin B expressed in baculovirus infected Sf21 cells using 5-FAM-QSPKKG-CONH2 as substrate at 10 uM incubated for 60 mins in presence of ATP relative to control; procedure, shortened: as §2
[7] = target: Tyrosine-protein kinase BTK (Homo sapiens) (UniProt Q06187); test: Inhibition of N-terminal GST-tagged full length human BTK (2 to 659 residues) expressed in Sf21 insect cells using 5-FAM-EAIYAAPFAKKK as substrate at 10 uM incubated for 60 mins relative to control
Tyrosine-protein kinase BTK (Homo sapiens), sequence (Q06187 whole entry, the tested form may be a part): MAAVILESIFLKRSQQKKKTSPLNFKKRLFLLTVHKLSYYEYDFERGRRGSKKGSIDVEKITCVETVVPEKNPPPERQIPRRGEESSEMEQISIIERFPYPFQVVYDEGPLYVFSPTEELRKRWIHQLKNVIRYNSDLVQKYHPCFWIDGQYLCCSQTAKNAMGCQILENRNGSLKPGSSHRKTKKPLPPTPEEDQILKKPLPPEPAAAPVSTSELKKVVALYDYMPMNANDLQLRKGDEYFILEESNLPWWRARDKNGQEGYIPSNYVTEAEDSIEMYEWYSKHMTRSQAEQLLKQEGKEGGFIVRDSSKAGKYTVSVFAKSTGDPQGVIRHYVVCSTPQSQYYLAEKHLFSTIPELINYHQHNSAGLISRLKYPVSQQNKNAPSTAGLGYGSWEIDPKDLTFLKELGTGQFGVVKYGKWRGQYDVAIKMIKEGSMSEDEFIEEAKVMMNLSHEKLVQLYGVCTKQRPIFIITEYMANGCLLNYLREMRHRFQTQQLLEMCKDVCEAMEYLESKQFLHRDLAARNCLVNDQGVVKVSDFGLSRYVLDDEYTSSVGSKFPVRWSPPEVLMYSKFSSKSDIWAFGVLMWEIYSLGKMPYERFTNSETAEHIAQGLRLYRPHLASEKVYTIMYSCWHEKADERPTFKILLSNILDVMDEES
Procedure, shortened: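 Mobility-shift kinase assay with BTK at 5 nM, 3 μM 5-FAM peptide and 90 μM ATP. Buffer was 50 mM HEPES pH 7.5, 0.0015% Brij-35, 10 mM MgCl2 and 2 mM DTT. Reactions ran 60 min at 28 °C and were stopped with EDTA. Substrate conversion was read on Caliper and converted to % inhibition.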

[8] = target: DCN1-like protein 1/NEDD8-conjugating enzyme Ubc12 (Homo sapiens, UniProt Q96GG9); test: Inhibition of GST-tagged DCN1 PONY domain (unknown origin)/human N-terminal acetylated UBC12 (1 to 12 residues) protein-protein interaction incubated for 1 hr by HTRF analysis; format: protein assay
DCN1-like protein 1/NEDD8-conjugating enzyme Ubc12, sequence (Q96GG9 whole entry, the tested form may be a part): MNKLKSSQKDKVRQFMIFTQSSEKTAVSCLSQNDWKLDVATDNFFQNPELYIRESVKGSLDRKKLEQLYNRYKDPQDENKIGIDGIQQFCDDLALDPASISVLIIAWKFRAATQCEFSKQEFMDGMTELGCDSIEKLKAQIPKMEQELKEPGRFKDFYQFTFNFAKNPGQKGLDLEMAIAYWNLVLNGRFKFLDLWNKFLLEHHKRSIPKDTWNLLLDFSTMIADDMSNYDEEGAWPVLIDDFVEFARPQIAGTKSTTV
DCN1-like protein 1/NEDD8-conjugating enzyme Ubc12, sequence (P61081 whole entry, further chain, the tested form may be a part): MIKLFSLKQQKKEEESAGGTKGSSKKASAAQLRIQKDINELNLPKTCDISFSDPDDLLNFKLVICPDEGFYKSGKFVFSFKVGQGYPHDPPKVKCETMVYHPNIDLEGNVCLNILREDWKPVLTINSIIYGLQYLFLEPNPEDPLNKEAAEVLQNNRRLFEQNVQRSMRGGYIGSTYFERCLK

[9] = target: CDK2/Cyclin A2 (Homo sapiens) (UniProt P24941+P20248); test: Inhibition of GST-tagged human CDK2/Cyclin A2 expressed in baculovirus infected Sf9 cells using 5-FAM-QSPKKG-CONH2 as substrate at 10 uM incubated for 60 mins in presence of ATP relative to control; procedure, shortened: as §2
KYSE-70 = test: Induction of p21 accumulation in human KYSE-70 cells incubated for 24 hrs by Western blot analysis; format: functional, cell-based; conditions: dose 0.3-10 µM; procedure, shortened: as §1
[10] = tested on: Epidermal growth factor receptor (Homo sapiens), P00533 [L858R]; test: Inhibition of human EGFR L858R mutant (669 to 1210 residues) expressed in Sf21 insect cells using 5-FAM-EEPLYWSFPAKKK-CONH2 as substrate at 10 uM incubated for 30 mins relative to control
Epidermal growth factor receptor (Homo sapiens), P00533 [L858R], sequence (P00533 whole entry L858R, the tested form may be a part): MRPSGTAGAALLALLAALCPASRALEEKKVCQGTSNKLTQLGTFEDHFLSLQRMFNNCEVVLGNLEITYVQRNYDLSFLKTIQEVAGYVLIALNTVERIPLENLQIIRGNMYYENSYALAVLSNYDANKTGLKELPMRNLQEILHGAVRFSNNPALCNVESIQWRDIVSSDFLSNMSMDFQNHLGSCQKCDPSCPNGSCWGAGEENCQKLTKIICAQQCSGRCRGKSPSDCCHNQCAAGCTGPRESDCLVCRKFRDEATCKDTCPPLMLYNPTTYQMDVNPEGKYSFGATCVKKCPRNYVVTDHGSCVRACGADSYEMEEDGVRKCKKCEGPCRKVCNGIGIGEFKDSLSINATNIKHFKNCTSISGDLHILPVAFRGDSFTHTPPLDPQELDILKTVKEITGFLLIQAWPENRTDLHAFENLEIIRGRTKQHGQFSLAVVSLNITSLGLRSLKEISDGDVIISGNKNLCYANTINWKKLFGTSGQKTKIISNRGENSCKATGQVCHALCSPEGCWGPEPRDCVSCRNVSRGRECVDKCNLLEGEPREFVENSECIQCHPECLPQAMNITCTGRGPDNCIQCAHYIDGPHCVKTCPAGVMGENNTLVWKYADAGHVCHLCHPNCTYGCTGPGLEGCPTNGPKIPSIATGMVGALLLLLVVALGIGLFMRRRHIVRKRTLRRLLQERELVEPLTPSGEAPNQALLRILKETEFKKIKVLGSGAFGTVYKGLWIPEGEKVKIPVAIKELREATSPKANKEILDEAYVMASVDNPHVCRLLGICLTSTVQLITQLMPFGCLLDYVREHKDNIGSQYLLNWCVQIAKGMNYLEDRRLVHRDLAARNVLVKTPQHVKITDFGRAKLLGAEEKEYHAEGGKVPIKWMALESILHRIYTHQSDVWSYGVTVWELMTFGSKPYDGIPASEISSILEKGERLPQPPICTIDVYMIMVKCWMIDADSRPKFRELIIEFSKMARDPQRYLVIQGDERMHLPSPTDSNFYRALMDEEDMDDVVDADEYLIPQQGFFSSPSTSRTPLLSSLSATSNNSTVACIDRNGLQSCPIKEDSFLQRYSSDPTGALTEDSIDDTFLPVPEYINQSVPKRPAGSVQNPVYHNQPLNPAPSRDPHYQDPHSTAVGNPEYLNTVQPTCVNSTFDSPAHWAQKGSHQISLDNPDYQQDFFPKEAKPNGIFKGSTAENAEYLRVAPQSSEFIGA

With `Cc1cc(Sc2nnnn2CCN(C)C)n2nc(SCc3ccc(Cl)cc3)nc2n1.Cl` the Activity (MGC-803 [1]) was 2.6%, the Activity (MGC-803 [2]) was 3.8% and the inhibition (Cullin-4B (Homo sapiens)) was “inactive”. The inhibition (KYSE-70 cell line) was “Dose-Dependent Effect”, the inhibition (Cullin-5 (Homo sapiens)) was “inactive” and the inhibition (MGC-803 [3]) was “Active”. The inhibition [4] was 21.8%, the inhibition [5] was 4.8% and the inhibition [6] was 9.6%. It also gave an inhibition [7] of 13.6%, an IC50 [8] of 0.011 µM and an inhibition [9] of 20.5%. For the same compound, the Activity (KYSE-70) was “Dose-Dependent Effect” and the inhibition [10] was -0.6%.
